Measured values from ChEMBL document CHEMBL1124186, “Synthesis and evaluation of tylosin-related macrolides modified at the aldehyde function: a new series of orally effective antibiotics” (1988).
≈ marks a conversion by molar mass, not a printed value.

Tests used:
[1] = system: Streptococcus pyogenes; assay: In vivo effective dose against experimental infections in rodent caused by Streptococcus pyogenes C203 when administered orally; assay type: functional; conditions: po
[2] = system: Fusobacterium; assay: In vitro antimicrobial activity against anaerobic bacteria fusobacterium symbiosum 1470; assay type: functional
[3] = system: Staphylococcus aureus; assay: In vitro antimicrobial activity against aerobic bacteria Staphylococcus aureus V135; assay type: functional
[4] = system: Streptococcus pneumoniae; assay: In vitro antimicrobial activity against aerobic bacteria Streptococcus pneumoniae B1-438; assay type: functional, streptococcus pneum
[5] = system: Eikenella corrodens; assay: In vitro antimicrobial activity against anaerobic bacteria bacteroides corrodens 1874; assay type: functional
[6] = system: Fusobacterium necrophorum; assay: In vitro antimicrobial activity against anaerobic bacteria usobacterium necrophorum 6054A; assay type: functional
[7] = system: Staphylococcus aureus; assay: In vitro antimicrobial activity against aerobic bacteria Staphylococcus aureus 513E; assay type: functional
[8] = system: Staphylococcus aureus; assay: In vitro antimicrobial activity against Staphylococcus aureus X1; assay type: functional
[9] = system: Streptococcus; assay: In vitro antimicrobial activity against aerobic bacteria Streptococcus C 24; assay type: functional
[10] = system: Streptococcus pyogenes; assay: Effective dose against Streptococcus pyogenes administered orally; assay type: functional; conditions: po
In short: (§1)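 Mouse protection test: infected mice were dosed twice, at 1 and 5 h postinfection, either subcutaneously or orally. […] The result is expressed as ED50 in mg/kg × 2.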

[11] = system: Haemophilus influenzae; assay: In vitro antimicrobial activity against aerobic bacteria Haemophilus influenzae 76; assay type: functional
[12] = system: Streptococcus; assay: In vitro antimicrobial activity against aerobic bacteria Streptococcus D 9960; assay type: functional
[13] = system: Streptococcus sanguinis; assay: In vitro antimicrobial activity against aerobic bacteria Streptococcus sanguis MX132; assay type: functional
[14] = system: Bacteroides fragilis; assay: In vitro antimicrobial activity against anaerobic bacteria bacteroides fragilis 1877; assay type: functional
[15] = system: Streptococcus; assay: In vitro antimicrobial activity against aerobic bacteria Streptococcus G Kruder; assay type: functional; conditions: Streptococcus; read-out: MIC
[16] = system: Prevotella melaninogenica; assay: In vitro antimicrobial activity against anaerobic bacteria bacteroides melaninogenicus 2736; assay type: functional
[17] = system: Staphylococcus aureus; assay: In vitro antimicrobial activity against aerobic bacteria Staphylococcus aureus V41; assay type: functional
[18] = system: Haemophilus influenzae; assay: In vitro antimicrobial activity against aerobic bacteria Haemophilus influenzae 465; assay type: functional
[19] = system: Streptococcus; assay: In vitro antimicrobial activity against aerobic bacteria Streptococcus D 2041; assay type: functional
[20] = system: Clostridium perfringens; assay: In vitro antimicrobial activity against anaerobic bacteria clostridium perfringens 81,; assay type: functional
[21] = system: Haemophilus influenzae; assay: In vitro antimicrobial activity against aerobic bacteria Haemophilus influenzae MX366,; assay type: functional
[22] = system: Streptococcus pyogenes; assay: In vitro antimicrobial activity against Streptococcus pyogenes C203; assay type: functional
[23] = system: Chlamydia trachomatis; assay: In vitro antimicrobial activity against chlamydia trachomatis.; assay type: functional
[24] = system: Streptococcus pyogenes; assay: Antimicrobial activity against Streptococcus pyogenes C203; assay type: functional
[25] = system: Streptococcus; assay: In vitro antimicrobial activity against aerobic bacteria Streptococcus B 8; assay type: functional
[26] = system: Peptoniphilus asaccharolyticus; assay: In vitro antimicrobial activity against anaerobic bacteria peptococcus asaccharolyticus 1302; assay type: functional
[27] = system: Phocaeicola vulgatus; assay: In vitro antimicrobial activity against anaerobic bacteria bacteroides vulgatus 1211; assay type: functional
[28] = system: Streptococcus viridans; assay: In vitro antimicrobial activity against aerobic bacteria Streptococcus viridans 9943; assay type: functional
[29] = system: Haemophilus parainfluenzae; assay: In vitro antimicrobial activity against aerobic bacteria Haemophilus parainfluenzae 9796; assay type: functional
[30] = system: Collinsella aerofaciens; assay: In vitro antimicrobial activity against anaerobic bacteria aerofaciens 1235; assay type: functional
[31] = system: Enterococcus faecium; assay: In vitro antimicrobial activity against Streptococcus faecium X66; assay type: functional, streptococcus fae-cium
[32] = system: Prevotella melaninogenica; assay: In vitro antimicrobial activity against anaerobic bacteria bacteroides melaninogenicus 1856,; assay type: functional
[33] = system: Staphylococcus aureus; assay: In vitro antimicrobial activity against aerobic bacteria Staphylococcus aureus V140,; assay type: functional
[34] = system: Streptococcus pyogenes; assay: Effective dose against Streptococcus pyogenes C203 when administered sc; assay type: functional; in short: as §1
[35] = In vitro antimicrobial activity against anaerobic bacteria peptostreptococcus intermedius 1264; assay type: functional
[36] = system: Anaerococcus prevotii; assay: In vitro antimicrobial activity against anaerobic bacteria peptococcus prevoti 1281; assay type: functional
[37] = system: Peptostreptococcus anaerobius; assay: In vitro antimicrobial activity against anaerobic bacteria eubacterium peptostreptococcus anaerobius 1428,; assay type: functional
[38] = system: Bacteroides fragilis; assay: In vitro antimicrobial activity against anaerobic bacteria bacteroides fragilis 111; assay type: functional
[39] = system: Staphylococcus aureus; assay: In vitro antimicrobial activity against aerobic bacteria Staphylococcus aureus X400; assay type: functional
[40] = system: Bacteroides fragilis; assay: In vitro antimicrobial activity against anaerobic bacteria bacteroides fragilis 1936B,; assay type: functional
[41] = system: Streptococcus pneumoniae; assay: In vitro antimicrobial activity against Streptococcus pneumoniae; assay type: functional
[42] = system: Staphylococcus epidermidis; assay: In vitro antimicrobial activity against aerobic bacteria Streptococcus epi 222; assay type: functional
[43] = system: Haemophilus influenzae; assay: In vitro antimicrobial activity against Haemophilus influenzae.; assay type: functional
[44] = system: Staphylococcus epidermidis; assay: In vitro antimicrobial activity against Staphylococcus epidermidis EPI1; assay type: functional
[45] = system: Clostridium septicum; assay: In vitro antimicrobial activity against anaerobic bacteria clostridium septicum 1128; assay type: functional
[46] = system: Cutibacterium acnes; assay: In vitro antimicrobial activity against anaerobic bacteria propionibacterium acnes 79; assay type: functional
[47] = system: Streptococcus pyogenes; assay: In vivo effective dose against experimental infections in rodent caused by Streptococcus pyogenes C203 when administered sc; assay type: functional
[48] = system: Bacteroides thetaiotaomicron; assay: In vitro antimicrobial activity against anaerobic bacteria bacteroides thetaiotaomicron 1438; assay type: functional
[49] = system: Streptococcus; assay: In vitro antimicrobial activity against aerobic bacteria Streptococcus D 8043; assay type: functional
[50] = system: Streptococcus; assay: In vitro antimicrobial activity against aerobic bacteria Streptococcus B 5; assay type: functional
[51] = system: Staphylococcus epidermidis; assay: In vitro antimicrobial activity against aerobic bacteria Streptococcus epi 270; assay type: functional
[52] = system: Clostridioides difficile; assay: In vitro antimicrobial activity against anaerobic bacteria Clostridium difficile 2994; assay type: functional

`CC[C@H]1OC(=O)C[C@@H](O)[C@H](C)[C@@H](O[C@@H]2O[C@H](C)[C@@H](O[C@H]3C[C@@](C)(O)[C@@H](O)[C@H](C)O3)[C@H](N(C)C)[C@H]2O)[C@@H](CC=O)C[C@@H](C)C(=O)/C=C/C(C)=C/[C@@H]1CO[C@@H]1O[C@H](C)[C@@H](O)[C@@H](OC)[C@H]1OC` [TYLOSIN] showed an ED50 [1] of 42 mg/kg, an MIC [2] of under 0.03 µg/mL and an MIC [3] of 1 µg/mL (≈ 1.09 µM). It also gave an MIC [4] of over 128 µg/mL, an MIC [5] of 1 µg/mL (≈ 1.09 µM) and an MIC [6] of 0.5 µg/mL (≈ 0.546 µM). The MIC [7] was 1 µg/mL (≈ 1.09 µM), the MIC [8] was 0.5 µg/mL (≈ 0.546 µM) and the MIC [9] was 0.25 µg/mL (≈ 0.273 µM). The ED50 [10] was 0.5 mg/kg, the MIC [11] was 16 µg/mL (≈ 17.5 µM) and the MIC [12] was 1 µg/mL (≈ 1.09 µM). For the same molecule, the MIC [13] was 0.5 µg/mL (≈ 0.546 µM), the MIC [14] was 1 µg/mL (≈ 1.09 µM) and the MIC [15] was 0.25 µg/mL (≈ 0.273 µM). It also gave an MIC [16] of under 0.03 µg/mL, an MIC [17] of 1 µg/mL (≈ 1.09 µM) and an MIC [18] of 32 µg/mL (≈ 34.9 µM). It also gave an MIC [19] of 1 µg/mL (≈ 1.09 µM), an MIC [20] of 0.25 µg/mL (≈ 0.273 µM) and an MIC [21] of 16 µg/mL (≈ 17.5 µM). For the same molecule, the MIC [22] was 0.25 µg/mL (≈ 0.273 µM), the MIC [23] was 0.25 µg/mL (≈ 0.273 µM) and the MIC [24] was 0.25 µg/mL (≈ 0.273 µM). For the same molecule, the MIC [25] was 1 µg/mL (≈ 1.09 µM), the MIC [26] was 0.06 µg/mL (≈ 0.0655 µM) and the MIC [27] was 1 µg/mL (≈ 1.09 µM). For the same molecule, the MIC [28] was over 128 µg/mL, the MIC [29] was 16 µg/mL (≈ 17.5 µM) and the MIC [30] was 0.12 µg/mL (≈ 0.131 µM). The MIC [31] was 2 µg/mL (≈ 2.18 µM), the MIC [32] was 0.25 µg/mL (≈ 0.273 µM) and the MIC [33] was 1 µg/mL (≈ 1.09 µM). It also gave an ED50 [34] of 0.5 mg/kg, an MIC [35] of 0.5 µg/mL (≈ 0.546 µM) and an MIC [36] of 8 µg/mL (≈ 8.73 µM). For the same molecule, the MIC [37] was 8 µg/mL (≈ 8.73 µM), the MIC [38] was 0.5 µg/mL (≈ 0.546 µM) and the MIC [39] was 1 µg/mL (≈ 1.09 µM). For the same molecule, the MIC [40] was 1 µg/mL (≈ 1.09 µM), the MIC [41] was 0.25 µg/mL (≈ 0.273 µM) and the MIC [42] was 0.25 µg/mL (≈ 0.273 µM). It also gave an MIC [43] of 16 µg/mL (≈ 17.5 µM), an MIC [44] of 1 µg/mL (≈ 1.09 µM) and an MIC [45] of 0.5 µg/mL (≈ 0.546 µM). It also gave an MIC [46] of 0.5 µg/mL (≈ 0.546 µM), an ED50 [47] of 1.3 mg/kg and an MIC [48] of 1 µg/mL (≈ 1.09 µM). It also gave an MIC [49] of 1 µg/mL (≈ 1.09 µM), an MIC [50] of 1 µg/mL (≈ 1.09 µM) and an MIC [51] of over 128 µg/mL. For the same molecule, the MIC [52] was 1 µg/mL (≈ 1.09 µM).
